IC50 and Ratio IC50 data for 6 compounds are collected here from ChEMBL document CHEMBL4819017 (Eur J Med Chem, 2021).

Several values for one entry are separate records, joined by “and”; a condition that tells them apart may be missing. Identical values can stand only once.

A word on the IC50: it is the point on the concentration scale where inhibition reaches its midpoint.

Sequence of Voltage-gated inwardly rectifying potassium channel KCNH2 (Q12809 whole entry): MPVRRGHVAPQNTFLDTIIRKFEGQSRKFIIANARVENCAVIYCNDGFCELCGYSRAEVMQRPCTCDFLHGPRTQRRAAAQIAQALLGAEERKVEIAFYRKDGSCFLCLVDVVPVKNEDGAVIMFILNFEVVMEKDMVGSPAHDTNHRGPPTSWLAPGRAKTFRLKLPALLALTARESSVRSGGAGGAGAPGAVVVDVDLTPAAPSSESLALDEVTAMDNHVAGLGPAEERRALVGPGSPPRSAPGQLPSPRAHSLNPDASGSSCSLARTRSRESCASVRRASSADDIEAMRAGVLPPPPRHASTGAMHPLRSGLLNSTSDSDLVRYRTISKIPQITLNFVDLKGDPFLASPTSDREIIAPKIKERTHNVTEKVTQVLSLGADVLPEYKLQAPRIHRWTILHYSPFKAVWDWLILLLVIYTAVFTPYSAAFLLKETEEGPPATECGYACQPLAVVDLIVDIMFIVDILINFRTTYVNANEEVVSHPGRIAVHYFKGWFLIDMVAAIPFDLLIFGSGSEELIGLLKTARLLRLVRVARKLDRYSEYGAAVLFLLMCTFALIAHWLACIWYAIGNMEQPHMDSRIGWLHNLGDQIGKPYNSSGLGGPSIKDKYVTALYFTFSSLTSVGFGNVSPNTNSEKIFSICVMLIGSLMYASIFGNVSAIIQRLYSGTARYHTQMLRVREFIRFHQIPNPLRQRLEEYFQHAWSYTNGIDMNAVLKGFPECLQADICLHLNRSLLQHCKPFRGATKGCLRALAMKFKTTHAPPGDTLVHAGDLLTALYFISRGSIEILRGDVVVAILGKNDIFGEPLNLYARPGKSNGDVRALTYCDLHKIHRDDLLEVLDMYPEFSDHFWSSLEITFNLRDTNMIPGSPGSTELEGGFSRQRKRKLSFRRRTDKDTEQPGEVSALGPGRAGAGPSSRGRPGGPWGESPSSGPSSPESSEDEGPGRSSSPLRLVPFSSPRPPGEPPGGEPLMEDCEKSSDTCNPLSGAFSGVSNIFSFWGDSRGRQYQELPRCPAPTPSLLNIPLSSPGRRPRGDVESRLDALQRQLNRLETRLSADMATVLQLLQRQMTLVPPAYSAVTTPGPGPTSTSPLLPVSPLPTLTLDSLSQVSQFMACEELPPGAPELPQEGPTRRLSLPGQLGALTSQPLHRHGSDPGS
Sequence of Phosphatidylinositol 4,5-bisphosphate 3-kinase catalytic subunit alpha isoform (P42336 whole entry, the tested form may be a part, canonical isoform): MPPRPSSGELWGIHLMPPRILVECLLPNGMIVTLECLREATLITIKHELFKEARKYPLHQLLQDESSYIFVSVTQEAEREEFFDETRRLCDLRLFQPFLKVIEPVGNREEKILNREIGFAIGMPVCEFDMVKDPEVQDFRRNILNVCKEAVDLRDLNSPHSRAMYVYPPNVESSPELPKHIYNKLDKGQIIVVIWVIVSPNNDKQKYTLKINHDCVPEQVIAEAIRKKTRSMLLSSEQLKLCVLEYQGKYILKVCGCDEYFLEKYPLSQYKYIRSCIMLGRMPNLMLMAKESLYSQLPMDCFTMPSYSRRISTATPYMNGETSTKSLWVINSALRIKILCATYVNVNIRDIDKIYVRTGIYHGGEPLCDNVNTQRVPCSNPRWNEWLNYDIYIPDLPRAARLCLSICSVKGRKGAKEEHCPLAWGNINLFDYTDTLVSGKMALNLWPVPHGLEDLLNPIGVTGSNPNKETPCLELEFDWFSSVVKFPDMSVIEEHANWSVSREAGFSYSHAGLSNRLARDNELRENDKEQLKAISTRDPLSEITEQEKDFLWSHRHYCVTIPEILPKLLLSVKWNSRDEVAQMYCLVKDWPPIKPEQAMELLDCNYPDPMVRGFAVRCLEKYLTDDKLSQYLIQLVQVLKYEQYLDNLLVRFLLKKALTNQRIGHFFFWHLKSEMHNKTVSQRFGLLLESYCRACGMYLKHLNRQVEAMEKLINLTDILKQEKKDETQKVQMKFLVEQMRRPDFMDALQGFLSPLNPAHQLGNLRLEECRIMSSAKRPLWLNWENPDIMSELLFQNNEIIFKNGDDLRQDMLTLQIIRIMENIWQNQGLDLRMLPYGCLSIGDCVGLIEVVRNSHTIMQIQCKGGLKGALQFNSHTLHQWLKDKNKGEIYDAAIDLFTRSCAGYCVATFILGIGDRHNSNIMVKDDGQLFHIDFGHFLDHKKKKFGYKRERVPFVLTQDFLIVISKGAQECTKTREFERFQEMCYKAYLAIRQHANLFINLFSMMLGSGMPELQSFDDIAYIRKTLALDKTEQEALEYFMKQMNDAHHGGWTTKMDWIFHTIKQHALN

One test deals with Serine/threonine-protein kinase mTOR (Homo sapiens, UniProt P42345). Description: Inhibition of recombinant human GST tagged mTOR (1360 to 2549 residues) expressed in baculovirus expression system measured by LanthaScreen assay. The gist of the method:
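mTOR inhibition measured by LanthaScreen assay; IC50 values average two independent experiments.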
On the technique in general: Time-resolved FRET reads energy transfer from a long-lived donor to a nearby acceptor.
Turning to `COc1ncc2cc1NS(=O)(=O)c1cccc(c1)C(=O)NCc1cccc(c1)-c1ncnc3sc-2cc13`, the IC50 amounted to 0.0047 µM. On to `COc1ncc2cc1NS(=O)(=O)c1cccc(c1)C(=O)N1CCc3ccc(cc3C1)-c1ccnc3ccc-2cc13`, for which the IC50 was determined as 0.25 µM. Consider `COc1ncc2cc1NS(=O)(=O)c1cccc(c1)C(=O)NCc1cccc(c1)-c1ccnc3ccc-2nc13`, for which the concentration for half-maximal inhibition (IC50) is above 10 µM. As for `COc1ncc2cc1NS(=O)(=O)c1cccc(c1)C(=O)NCc1cncc(c1)Cc1cnc3sc-2nn13`, the half-maximal inhibitory concentration (IC50) is 0.361 µM. On the same count and under the same terms, under `COc1ncc2cc1NS(=O)(=O)c1cccc(c1)C(=O)NCCn1cc(cn1)-c1cnc3ccc-2nn13` stands 0.0056 µM; under `COc1ncc2cc1NS(=O)(=O)c1cccc(c1)C(=O)NCc1cc(ccn1)-c1ccnc3ccc-2cc13`, 0.122 µM and 0.0722 µM.

The species entered for the next test is Homo sapiens. Put plainly: Selectivity ratio of IC50 for recombinant human GST tagged mTOR (1360 to 2549 residues) expressed in baculovirus expression system to IC50 for human full length p110alpha (1 to 1068 residues) expressed in baculovirus-infected Sf21 cells. The gist of the method:
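mTOR activity measured by LanthaScreen assay. PI3K-α activity measured by ADP Hunter Plus (ADP accumulation, fluorescence ex 544/em 580 nm), normalized to no-compound control and fitted to a sigmoid dose-response curve. IC50s are the average of two independent experiments. Ratio is mTOR IC50 over PI3K-α IC50.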
With `COc1ncc2cc1NS(=O)(=O)c1cccc(c1)C(=O)NCc1cncc(c1)Cc1cnc3sc-2nn13`, the Ratio IC50 is 40.4.

For a further test, the target named is Voltage-gated inwardly rectifying potassium channel KCNH2 (Homo sapiens, UniProt Q12809). Description: Inhibition of human ERG by fluorescence polarization assay. The method in brief:
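Predictor h-ERG membrane preparations (sonicated) incubated with test compound dilutions and fluorescent tracer (working 4X tracer at 4 nM) at room temperature for ≥1 h. Read-out by fluorescence polarization, ex 530/25, em 590/35.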
(In general: Fluorescence polarisation rises when a labelled molecule tumbles more slowly, as on binding a larger partner.)
`COc1ncc2cc1NS(=O)(=O)c1cccc(c1)C(=O)NCc1cncc(c1)Cc1cnc3sc-2nn13` displayed a concentration for half-maximal inhibition (IC50) above 30 µM. Still for that read-out and setting: under `COc1ncc2cc1NS(=O)(=O)c1cccc(c1)C(=O)NCc1cc(ccn1)-c1ccnc3ccc-2cc13` stands above 30 µM.

The next test has as its target Phosphatidylinositol 4,5-bisphosphate 3-kinase catalytic subunit alpha isoform (Homo sapiens, UniProt P42336). Description: Inhibition of human full length p110alpha (1 to 1068 residues) expressed in baculovirus-infected Sf21 cells by ADP-Hunter Plus assay.
Regarding `COc1ncc2cc1NS(=O)(=O)c1cccc(c1)C(=O)NCc1cncc(c1)Cc1cnc3sc-2nn13`, the half-inhibitory concentration (IC50) was 0.0089 µM. Consider `COc1ncc2cc1NS(=O)(=O)c1cccc(c1)C(=O)NCc1cc(ccn1)-c1ccnc3ccc-2cc13`, for which the half-inhibitory concentration (IC50) worked out at 0.0061 µM.
